OXTR potentiate = human OXTR potentiation; P30559; CHO-OTR cells, Fluo-8 calcium fluorescence, potentiator mode; 0% = oxytocin EC15, 100% = EC100; activation, % at 3 µM; 320,000 tested, 0.061% active; AID 2445;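 active = activation above that plate's cutoff, the mean activation of tested compounds plus 3 SD, cut at about 6.6% in these data, passing the limit was not always enough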;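 note: 100% uses oxytocin at 75 nM as the full agonist control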
Target sequence (P30559 whole entry, looked up): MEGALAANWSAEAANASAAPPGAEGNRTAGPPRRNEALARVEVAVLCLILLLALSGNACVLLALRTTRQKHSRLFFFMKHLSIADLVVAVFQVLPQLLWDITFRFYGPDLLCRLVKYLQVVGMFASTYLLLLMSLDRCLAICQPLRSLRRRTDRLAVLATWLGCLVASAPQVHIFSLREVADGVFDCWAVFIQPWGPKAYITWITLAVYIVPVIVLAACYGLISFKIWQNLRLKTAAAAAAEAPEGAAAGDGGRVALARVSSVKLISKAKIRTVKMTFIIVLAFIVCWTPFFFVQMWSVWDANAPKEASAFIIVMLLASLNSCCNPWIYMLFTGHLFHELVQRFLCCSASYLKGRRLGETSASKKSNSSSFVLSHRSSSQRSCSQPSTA
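Replication – single well per compound, singlicate · Assay system – CHO cell line stably expressing human OTR · Timing – 6 min pre-incubation, 100 s read · Measure – normalized max/min fluorescence ratio, % activation · Doses – 3.0 µM, one dose · Detection – Fluo-8 calcium dye fluorescence · Probe or stimulus – oxytocin near EC15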
OXTR ag = agonists of human oxytocin receptor; P30559; CHO-OTR cells, Fluo-8 calcium fluorescence; normalized: DMSO 0%, oxytocin 100%; activation, % at 3 µM; 320,000 tested, 0.32% active; AID 2435;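 active = activation above the mean of all tested compounds plus 3 SD, cutoff set per screening run, cut at about 20% in these data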;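 note: peak over basal fluorescence ratio from a 100 s FLIPR kinetic read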
TRPML3 agonist = activates the human TRPML3 channel | Q8TDD5 | HEK293 TRPML3-YFP, Fluo-8 calcium fluorescence; 100% = the carbachol control signal | activation, % at 3 µM | 220,000 tested, 0.29% active;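 active = activation above its plate's cutoff, the mean activation of the plate's test wells plus 3 SD, cut at about 12% in these data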;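 note: 0% = DMSO only wells and 100% = carbachol wells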
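Test system: TRPML3-YFP stable HEK293 cells. Doses: single point at 3 µM. Incubation: dye loading 1 h 37 °C then 30 min ambient, 125 s read. Signal: Fluo-8 calcium dye fluorescence, ex 470-495, em 515-575 nm. Measure: percent activation from peak-to-basal fluorescence ratio, scaled between DMSO and carbachol.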
zfTRPN1 agonist = agonists of zebrafish TRPN1 channel | HEK293 zebrafish TRPN1-YFP, Fluo-8 calcium fluorescence; 100% = response to 87 µM carbachol | activation, % at 3 µM | 220,000 tested, 0.18% active | AID 1424;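 active = activation above its plate's cutoff, the mean activation of test wells on that plate plus 3 SD, cut at about 19% in these data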;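 note: 0% = DMSO alone and 100% = 87 µM carbachol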
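Material – zebrafish TRPN1-YFP in HEK293 cells · Doses – 3 µM single point · Schedule – dye 1 h 37 °C plus 30 min RT · Signal – Fluo-8 calcium fluorescence, excitation 470-495 nm, emission 515-575 nm · Read-out – % activation versus carbachol response · Control set – carbachol high, DMSO low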
V1aR counter = V1a receptor agonism, counter-screen for OXTR agonists; P37288; 320,000 tested, 0.25% active; CHO-V1R cells, Fluo-8 calcium fluorescence, agonist mode; 0% DMSO, 100% 3 nM vasopressin; activation, % at 3 µM; AID 2797;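 active = activation above the mean activation of all tested compounds plus 3 SD, per screening run, cut at about 20% in these data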;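 note: signal is peak over basal fluorescence ratio across a 100 second FLIPR read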
An asterisk follows results filed as active. This is a sample that favours compounds with a hit; in the whole collection about 0.58% have one here.

Cc1ccc(C(=O)NNC(=S)NC(=O)c2ccc(Cl)cc2Cl)cc1 was read as OXTR potentiate -14, OXTR ag 101*, TRPML3 agonist 43*, zfTRPN1 agonist 70* and V1aR counter 117*.
For O=C(Nc1ccccc1)Nc1ccc2snnc2c1 the results were OXTR potentiate -22, OXTR ag 18, TRPML3 agonist 11, zfTRPN1 agonist 21* and V1aR counter 12.
O=C1c2cccc3c(N4CCCCC4)ccc(c23)C(=O)N1c1ccc(O)cc1 was read as OXTR potentiate -17, OXTR ag 22*, TRPML3 agonist 12*, zfTRPN1 agonist 20* and V1aR counter 23*.
`O=C(COC(=O)c1ccc([N+](=O)[O-])s1)c1ccc[nH]1` gave OXTR potentiate -5, OXTR ag 1 and V1aR counter 3.
Cc1ccsc1/C=C/C1=Cc2c(sc(NC(=O)CSc3n[nH]c(N)n3)c2C#N)C(C)(C)C1 was read as OXTR potentiate -8, OXTR ag 46*, TRPML3 agonist 1, zfTRPN1 agonist 0 and V1aR counter 5.
For Cc1ccc(SCC(=O)OCC(=O)N(C)CC(=O)Nc2ccc(F)cc2)cc1C the results were OXTR potentiate -16, OXTR ag 24* and V1aR counter 23*.
For O=C1N[C@@H](c2ccccc2)COC(=O)[C@@H](Cc2ccc(F)cc2)C/C=C\C[C@@H]1CC(=O)N(CCO)Cc1ccccc1 the results were OXTR potentiate -11, OXTR ag 43* and V1aR counter 36*.
`CCCn1c(SCC(=O)N(C2CCCCC2)C2CCS(=O)(=O)C2)n[nH]c1=O` (stereo unspecified) gave OXTR potentiate -3, OXTR ag 1 and V1aR counter 0.
`COc1ccc2c(-c3ccc(S(N)(=O)=O)cc3)c(-c3ccc(S(C)(=O)=O)cc3)sc2c1` gave OXTR potentiate -5, OXTR ag 4 and V1aR counter 2.
`Nc1ncnc2c1ncn2[C@@H]1O[C@H](CNCc2ccc(OCC(=O)Nc3nccs3)cc2)[C@@H](O)[C@H]1O` gave OXTR potentiate 3, OXTR ag 1 and V1aR counter 0.
For CC(=O)Nc1ccc(NC(=O)c2ccnn2C)cc1 the results were OXTR potentiate -8, OXTR ag 0 and V1aR counter 0.
`CCOc1ccc(S(=O)(=O)N(C)C2CCCCC2)cc1` gave OXTR potentiate -14, OXTR ag -1 and V1aR counter -1.
`CN(C)c1ccc(NC(=O)Nc2ccc3snnc3c2)cc1` gave OXTR potentiate -32, OXTR ag 10, TRPML3 agonist 6, zfTRPN1 agonist 19* and V1aR counter 9.
CC(Oc1ccccc1)C(=O)Nc1ccc(NC(=O)c2ccccc2)cc1 (stereo unspecified) was read as OXTR potentiate -1, OXTR ag 1 and V1aR counter 1.
For CCn1nc(NS(=O)(=O)c2ccc(NC(C)=O)cc2)c2cc3cc(C)ccc3nc21 the results were OXTR potentiate 0, OXTR ag -1 and V1aR counter 0.
COc1cccc(-c2c(C(=O)N/N=C(\C)c3cccs3)nnn2-c2nonc2N)c1 was read as OXTR potentiate -7, OXTR ag 44* and V1aR counter 60*.
CC(=O)Nc1ccc(S(=O)(=O)Oc2cccc(N3C(=O)C4CC=CCC4C3=O)c2)cc1 (stereo unspecified) was read as OXTR potentiate -7, OXTR ag 11, TRPML3 agonist 3, zfTRPN1 agonist 5 and V1aR counter 13.
`O=[N+]([O-])c1ccc(O)c(/C=N/n2cnc3ccccc32)c1` gave OXTR potentiate -14, OXTR ag 21*, TRPML3 agonist 1, zfTRPN1 agonist 2 and V1aR counter 14.
For CCCC(NC(=O)c1ccc(Br)o1)c1nc2ccccc2[nH]1 (stereo unspecified) the results were OXTR potentiate -1, OXTR ag 1 and V1aR counter 1.
For CCOc1cc(NC(=S)Nc2ccccc2)c(OCC)cc1NC(=O)c1ccccc1 the results were OXTR potentiate -8, OXTR ag -2, TRPML3 agonist 77*, zfTRPN1 agonist 0 and V1aR counter -1.
